# According to ChEMBL document CHEMBL1629500, “Synthesis and anticonvulsant activity of N-3-arylamide substituted 5,5-cyclopropanespirohydantoin derivatives” (Eur J Med Chem, 2010):
# Active and inactive are the calls of the source.
# System: Mus musculus
# Experiment: Anticonvulsant activity in ip dosed mouse assessed as inhibition of PTZ-induced clonic seizure after 0.5 hrs
# Type: functional
# Details: not given
# In short: (§1)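 Male Kunming mice were dosed ip with the compound suspended in 0.5% methylcellulose at 30, 100 and 300 mg/kg, one to four mice per dose. Pentylenetetrazole in 0.9% saline was given subcutaneously at 0.5 h and 4.0 h. Protection meant no threshold seizure, i.e. no single clonic spasm episode lasting at least 5 s. The minimal dose active in half or more of the mice was recorded.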
row,Compound,Activity
1,CC1(C)CC12NC(=O)N(NC(=O)c1ccccc1F)C2=O (stereo not drawn),inactive
2,COc1ccc(C(=O)NN2C(=O)NC3(CC3(C)C)C2=O)cc1OC (stereo not drawn),inactive
3,Cc1cccc(C(=O)NN2C(=O)NC3(CC3(C)C)C2=O)c1 (stereo not drawn),inactive
4,O=C1NC(=O)C(c2ccccc2)(c2ccccc2)N1 [PHENYTOIN],inactive
5,Cc1ccc(C(=O)NN2C(=O)NC3(CC3(C)C)C2=O)cc1 (stereo not drawn),inactive
6,CC1(C)CC12NC(=O)N(NC(=O)c1cccnc1)C2=O (stereo not drawn),inactive
7,CC1(C)CC12NC(=O)N(NC(=O)c1cccs1)C2=O (stereo not drawn),inactive
8,CC1(C)CC12NC(=O)N(NC(=O)c1ccncc1)C2=O (stereo not drawn),inactive
9,CC1(C)CC12NC(=O)N(NC(=O)c1ccc(Br)cc1)C2=O (stereo not drawn),inactive
10,COc1ccc(C(=O)NN2C(=O)NC3(CC3(C)C)C2=O)cc1 (stereo not drawn),inactive
11,COc1cc(C(=O)NN2C(=O)NC3(CC3(C)C)C2=O)cc(OC)c1OC (stereo not drawn),inactive
12,CC1(C)CC12NC(=O)N(NC(=O)c1ccco1)C2=O (stereo not drawn),inactive

# System: Mus musculus
# Experiment: Anticonvulsant activity in ip dosed mouse assessed as inhibition of maximum electric shock-induced hind limb tonic extension after 4 hrs
# Type: functional
# Details: Hindlimb
# In short: (§2)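 Male Kunming mice received the compound ip as a suspension in 0.5% methylcellulose at 30, 100 and 300 mg/kg, one to four mice per dose. At 0.5 h and 4.0 h, a 60-Hz, 50-mA current was given through corneal electrodes for 0.25 s. Absence of hindlimb tonic extension counted as protection. The minimal dose protecting half or more of the mice was recorded.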
row,Compound,Activity
1,CC1(C)CC12NC(=O)N(NC(=O)c1ccccc1F)C2=O (stereo not drawn),inactive
2,Cc1cccc(C(=O)NN2C(=O)NC3(CC3(C)C)C2=O)c1 (stereo not drawn),inactive
3,Cc1ccc(C(=O)NN2C(=O)NC3(CC3(C)C)C2=O)cc1 (stereo not drawn),inactive
4,COc1ccc(C(=O)NN2C(=O)NC3(CC3(C)C)C2=O)cc1 (stereo not drawn),inactive
5,COc1cc(C(=O)NN2C(=O)NC3(CC3(C)C)C2=O)cc(OC)c1OC (stereo not drawn),inactive

# Same assay, conditions: Hindlimb, read-out: MED
row,Compound,minimal effective dose [mg/kg]
1,COc1ccc(C(=O)NN2C(=O)NC3(CC3(C)C)C2=O)cc1OC (stereo not drawn),300
2,O=C1NC(=O)C(c2ccccc2)(c2ccccc2)N1 [PHENYTOIN],30
3,CC1(C)CC12NC(=O)N(NC(=O)c1cccnc1)C2=O (stereo not drawn),300
4,CC1(C)CC12NC(=O)N(NC(=O)c1cccs1)C2=O (stereo not drawn),300
5,CC1(C)CC12NC(=O)N(NC(=O)c1ccncc1)C2=O (stereo not drawn),300
6,CC1(C)CC12NC(=O)N(NC(=O)c1ccc(Br)cc1)C2=O (stereo not drawn),300
7,CC1(C)CC12NC(=O)N(NC(=O)c1ccco1)C2=O (stereo not drawn),300

# System: Mus musculus
# Experiment: Anticonvulsant activity in ip dosed mouse assessed as inhibition of PTZ-induced clonic seizure
# Type: functional
# Details: not given
# In short: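 Male Kunming mice (20 ± 2.0 g) were used. Test drug was given ip to groups of 10 mice over a range of doses until at least three points fell between 10% and 90% seizure protection or minimal neurotoxicity. […] Neurotoxicity was scored on the rotorod 30 min after dosing. PI = TD50/ED50.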
row,Compound,ED50 [mg/kg]
1,O=C1NC(=O)C(c2ccccc2)(c2ccccc2)N1 [PHENYTOIN],> 300

# System: Mus musculus
# Experiment: Anticonvulsant activity in ip dosed mouse assessed as inhibition of maximum electric shock-induced hind limb tonic extension after 0.5 hrs
# Type: functional
# Details: Hindlimb
# In short: as §2
row,Compound,Activity
1,CC1(C)CC12NC(=O)N(NC(=O)c1cccnc1)C2=O (stereo not drawn),inactive
2,CC1(C)CC12NC(=O)N(NC(=O)c1cccs1)C2=O (stereo not drawn),inactive
3,CC1(C)CC12NC(=O)N(NC(=O)c1ccncc1)C2=O (stereo not drawn),inactive
4,CC1(C)CC12NC(=O)N(NC(=O)c1ccco1)C2=O (stereo not drawn),inactive

# Same assay, conditions: Hindlimb, read-out: MED
row,Compound,minimal effective dose [mg/kg]
1,CC1(C)CC12NC(=O)N(NC(=O)c1ccccc1F)C2=O (stereo not drawn),100
2,COc1ccc(C(=O)NN2C(=O)NC3(CC3(C)C)C2=O)cc1OC (stereo not drawn),300
3,Cc1cccc(C(=O)NN2C(=O)NC3(CC3(C)C)C2=O)c1 (stereo not drawn),100
4,O=C1NC(=O)C(c2ccccc2)(c2ccccc2)N1 [PHENYTOIN],30
5,Cc1ccc(C(=O)NN2C(=O)NC3(CC3(C)C)C2=O)cc1 (stereo not drawn),100
6,CC1(C)CC12NC(=O)N(NC(=O)c1ccc(Br)cc1)C2=O (stereo not drawn),300
7,COc1ccc(C(=O)NN2C(=O)NC3(CC3(C)C)C2=O)cc1 (stereo not drawn),100
8,COc1cc(C(=O)NN2C(=O)NC3(CC3(C)C)C2=O)cc(OC)c1OC (stereo not drawn),300

# System: Mus musculus
# Experiment: Neurotoxicity against ip dosed mouse by rotarod test after 4 hrs
# Type: toxicity, organism-based
# Details: in vivo
# In short: (§3)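 Mice were trained on a 1-in. knurled rod turning at 6 rpm, then given 30, 100 or 300 mg/kg ip as a suspension in 0.5% methylcellulose. They were tested at 0.5 h and 4.0 h. Neurotoxicity meant failure to keep balance on the rod for at least 1 min in each of four trials. The minimal dose affecting half or more of the mice was recorded.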
Compound,MED [mg/kg],Activity
CC1(C)CC12NC(=O)N(NC(=O)c1ccccc1F)C2=O (stereo not drawn),300,
COc1ccc(C(=O)NN2C(=O)NC3(CC3(C)C)C2=O)cc1OC (stereo not drawn),300,
Cc1cccc(C(=O)NN2C(=O)NC3(CC3(C)C)C2=O)c1 (stereo not drawn),,Not Active
O=C1NC(=O)C(c2ccccc2)(c2ccccc2)N1 [PHENYTOIN],100,
Cc1ccc(C(=O)NN2C(=O)NC3(CC3(C)C)C2=O)cc1 (stereo not drawn),300,
CC1(C)CC12NC(=O)N(NC(=O)c1cccnc1)C2=O (stereo not drawn),300,
CC1(C)CC12NC(=O)N(NC(=O)c1cccs1)C2=O (stereo not drawn),300,
CC1(C)CC12NC(=O)N(NC(=O)c1ccncc1)C2=O (stereo not drawn),300,
CC1(C)CC12NC(=O)N(NC(=O)c1ccc(Br)cc1)C2=O (stereo not drawn),300,
COc1ccc(C(=O)NN2C(=O)NC3(CC3(C)C)C2=O)cc1 (stereo not drawn),300,
COc1cc(C(=O)NN2C(=O)NC3(CC3(C)C)C2=O)cc(OC)c1OC (stereo not drawn),300,
CC1(C)CC12NC(=O)N(NC(=O)c1ccco1)C2=O (stereo not drawn),300,

# System: Mus musculus
# Experiment: Neurotoxicity against ip dosed mouse by rotarod test after 0.5 hrs
# Type: toxicity, organism-based
# Details: in vivo
# In short: as §3
Compound,Activity,MED [mg/kg]
CC1(C)CC12NC(=O)N(NC(=O)c1ccccc1F)C2=O (stereo not drawn),Not Active,
COc1ccc(C(=O)NN2C(=O)NC3(CC3(C)C)C2=O)cc1OC (stereo not drawn),Not Active,
Cc1cccc(C(=O)NN2C(=O)NC3(CC3(C)C)C2=O)c1 (stereo not drawn),Not Active,
O=C1NC(=O)C(c2ccccc2)(c2ccccc2)N1 [PHENYTOIN],,100
Cc1ccc(C(=O)NN2C(=O)NC3(CC3(C)C)C2=O)cc1 (stereo not drawn),Not Active,
CC1(C)CC12NC(=O)N(NC(=O)c1cccnc1)C2=O (stereo not drawn),,100
CC1(C)CC12NC(=O)N(NC(=O)c1cccs1)C2=O (stereo not drawn),,100
CC1(C)CC12NC(=O)N(NC(=O)c1ccncc1)C2=O (stereo not drawn),,100
CC1(C)CC12NC(=O)N(NC(=O)c1ccc(Br)cc1)C2=O (stereo not drawn),,300
COc1ccc(C(=O)NN2C(=O)NC3(CC3(C)C)C2=O)cc1 (stereo not drawn),Not Active,
COc1cc(C(=O)NN2C(=O)NC3(CC3(C)C)C2=O)cc(OC)c1OC (stereo not drawn),,100
CC1(C)CC12NC(=O)N(NC(=O)c1ccco1)C2=O (stereo not drawn),,100

# System: Mus musculus
# Experiment: Anticonvulsant activity in ip dosed mouse assessed as inhibition of PTZ-induced clonic seizure after 4 hrs
# Type: functional
# Details: not given
# In short: as §1
row,Compound,Activity
1,CC1(C)CC12NC(=O)N(NC(=O)c1ccccc1F)C2=O (stereo not drawn),inactive
2,Cc1cccc(C(=O)NN2C(=O)NC3(CC3(C)C)C2=O)c1 (stereo not drawn),inactive
3,O=C1NC(=O)C(c2ccccc2)(c2ccccc2)N1 [PHENYTOIN],inactive
4,CC1(C)CC12NC(=O)N(NC(=O)c1cccnc1)C2=O (stereo not drawn),inactive
5,CC1(C)CC12NC(=O)N(NC(=O)c1cccs1)C2=O (stereo not drawn),inactive
6,CC1(C)CC12NC(=O)N(NC(=O)c1ccncc1)C2=O (stereo not drawn),inactive
7,COc1ccc(C(=O)NN2C(=O)NC3(CC3(C)C)C2=O)cc1 (stereo not drawn),inactive
8,COc1cc(C(=O)NN2C(=O)NC3(CC3(C)C)C2=O)cc(OC)c1OC (stereo not drawn),inactive
9,CC1(C)CC12NC(=O)N(NC(=O)c1ccco1)C2=O (stereo not drawn),inactive

# Same assay, conditions: read-out: MED
row,Compound,minimal effective dose [mg/kg]
1,COc1ccc(C(=O)NN2C(=O)NC3(CC3(C)C)C2=O)cc1OC (stereo not drawn),300
2,Cc1ccc(C(=O)NN2C(=O)NC3(CC3(C)C)C2=O)cc1 (stereo not drawn),300
3,CC1(C)CC12NC(=O)N(NC(=O)c1ccc(Br)cc1)C2=O (stereo not drawn),300
